≈ marks a conversion by molar mass, not a printed value.
Experiments:
[1] = Cytotoxicity against human HEL cells assessed as minimum concentration required to cause microscopically detectable alteration after 2 days; assay type: cell-based; settings: read-out: Activity
Felid alphaherpesvirus 1 = test: Antiviral activity against Feline herpes virus infected in cat CRFK cells assessed as protection against virus-induced cytopathogenicity after 2 days by MTS assay; assay type: functional, organism-based; settings: Felid alphaherpesvirus 1, CRFK, 48 h
Human alphaherpesvirus 1 [2] = test: Antiviral activity against acyclovir-resistant TK deficient Herpes simplex virus-1 KOS infected in human HEL cells assessed as protection against virus-induced cytopathogenicity after 2 days; assay type: functional, organism-based; settings: Human alphaherpesvirus 1, KOS, 48 h
[3] = Cytotoxicity against cat CRFK cells by MTS assay; assay type: cell-based, Felis catus
Summary of the method: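 In uninfected CRFK cells, the 50% cytotoxic concentration was derived from cell viability measured by the colorimetric formazan-based MTS assay.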

[4] = test system: Feline infectious peritonitis virus; test: Antiviral activity against Feline coronavirus FIPV infected in cat CRFK cells assessed as protection against virus-induced cytopathogenicity after 2 days by MTS assay; assay type: functional, cell-based; settings: Alphacoronavirus 1, CRFK, 48 h
Human alphaherpesvirus 1 [5] = test: Antiviral activity against Herpes simplex virus-1 KOS infected in human HEL cells assessed as protection against virus-induced cytopathogenicity after 2 days; assay type: functional, organism-based; settings: Human alphaherpesvirus 1, KOS, 48 h
[6] = test system: Vesicular stomatitis virus; test: Antiviral activity against Vesicular stomatitis virus infected in human HEL cells assessed as protection against virus-induced cytopathogenicity after 2 days; assay type: functional, organism-based; settings: 48 h
Human alphaherpesvirus 2 = test: Antiviral activity against Herpes simplex virus-2 G infected in human HEL cells assessed as protection against virus-induced cytopathogenicity after 2 days; assay type: functional, organism-based; settings: Human alphaherpesvirus 2, strain G, 48 h
Influenza B virus [7] = test: Antiviral activity against influenza B virus infected in MDCK cells assessed as cell viability at 100 ug/ml after 2 days by MTS assay; assay type: functional, organism-based
Influenza A virus [8] = test: Antiviral activity against Influenza A virus H3N2 infected in MDCK cells assessed as cell viability at 100 ug/ml after 2 days by MTS assay; assay type: functional, organism-based
[9] = test system: Mammalian orthoreovirus 1; test: Antiviral activity against Reovirus-1 infected in african green monkey Vero cells assessed as protection against virus-induced cytopathogenicity after 2 days; assay type: functional, organism-based; settings: Mammalian orthoreovirus 1, Vero, 48 h
Human respirovirus 3 = test: Antiviral activity against Para influenza-3 virus infected in african green monkey Vero cells assessed as protection against virus-induced cytopathogenicity after 2 days; assay type: functional, organism-based; settings: Human respirovirus 3, Vero, 48 h
Influenza A virus [10] = test: Antiviral activity against influenza A virus H1N1 infected in MDCK cells assessed as protection against virus-induced cytopathogenicity at 100 ug/ml after 2 days; assay type: functional, organism-based
Summary of the method: (§1)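 Infected MDCK cells were treated. […] N.A. means not active at the highest concentration tested or at a subtoxic concentration.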

Influenza A virus [11] = test: Antiviral activity against influenza A virus H1N1 infected in MDCK cells assessed as cell viability at 100 ug/ml after 2 days by MTS assay; assay type: functional, organism-based
Coxsackievirus B4 [12] = test: Antiviral activity against Coxsackie virus B4 infected in african green monkey Vero cells assessed as protection against virus-induced cytopathogenicity after 2 days; assay type: functional, organism-based; settings: Enterovirus B, 48 h
Influenza A virus [13] = test: Antiviral activity against Influenza A virus H3N2 infected in MDCK cells assessed as protection against virus-induced cytopathogenicity at 100 ug/ml after 2 days; assay type: functional, organism-based; summary of the method: as §1
Influenza B virus [14] = test: Antiviral activity against influenza B virus infected in MDCK cells assessed as protection against virus-induced cytopathogenicity at 100 ug/ml after 2 days; assay type: functional, organism-based; summary of the method: as §1
[15] = Cytotoxicity against human HeLa cells assessed as minimum concentration required to cause microscopically detectable alteration after 2 days; assay type: cell-based; settings: read-out: Activity
[16] = Cytotoxicity against african green monkey Vero cells assessed as minimum concentration required to cause microscopically detectable alteration after 2 days; assay type: cell-based; settings: chlorocebus sabaeus, read-out: Activity
[17] = test system: Vesicular stomatitis virus; test: Antiviral activity against Vesicular stomatitis virus infected in human HeLa cells assessed as protection against virus-induced cytopathogenicity after 2 days; assay type: functional, organism-based; settings: 48 h
MDCK = test: Cytotoxicity against MDCK cells by MTS assay; assay type: cell-based, Canis lupus familiaris; settings: dog, mdck
Summary of the method: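 In Madin Darby canine kidney cells, the 50% cytotoxic concentration was derived from cell viability measured by the colorimetric formazan-based MTS assay.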

[18] = Cytotoxicity against MDCK cells assessed as minimum concentration required to cause microscopically detectable alteration after 2 days; assay type: cell-based, Canis lupus familiaris; settings: dog, read-out: Activity
Punta Toro virus = test: Antiviral activity against Punta Toro virus infected in african green monkey Vero cells assessed as protection against virus-induced cytopathogenicity after 2 days; assay type: functional, organism-based; settings: 48 h
Sindbis virus = test: Antiviral activity against Sindbis virus infected in african green monkey Vero cells assessed as protection against virus-induced cytopathogenicity after 2 days; assay type: functional, organism-based; settings: 48 h
Coxsackievirus B4 [19] = test: Antiviral activity against Coxsackie virus B4 infected in human HeLa cells assessed as protection against virus-induced cytopathogenicity after 2 days; assay type: functional, organism-based; settings: Enterovirus B, 48 h
[20] = test system: Respiratory syncytial virus; test: Antiviral activity against Respiratory syncytial virus infected in human HeLa cells assessed as protection against virus-induced cytopathogenicity after 2 days; assay type: functional, organism-based; settings: 48 h

Structure (SMILES)	MCC at 48 h [1] [µg/mL]	EC50 (Felid alphaherpesvirus 1) [µg/mL]	EC50 (Human alphaherpesvirus 1 [2]) [µg/mL]	EC50 [4] [µg/mL]	EC50 (Human alphaherpesvirus 1 [5]) [µg/mL]	EC50 [6] [µg/mL]	EC50 (Human alphaherpesvirus 2) [µg/mL]	EC50 (Influenza B virus [7])	EC50 (Influenza A virus [8])	EC50 [9] [µg/mL]	EC50 (Human respirovirus 3) [µg/mL]	EC50 (Influenza A virus [10])	EC50 (Influenza A virus [11])	EC50 (Coxsackievirus B4 [12]) [µg/mL]	EC50 (Influenza A virus [13])	EC50 (Influenza B virus [14])	MCC at 48 h [15] [µg/mL]	MCC at 48 h [16] [µg/mL]	EC50 [17] [µg/mL]	EC50 (Coxsackievirus B4 [19]) [µg/mL]	also measured
Nc1nc2c(ncn2COC(CO)CO)c(=O)[nH]1 [GANCICLOVIR]	> 100	0.8 (≈ 3.13 µM)	2 (≈ 7.84 µM)	> 100	0.05 (≈ 0.196 µM)	> 100	0.07 (≈ 0.274 µM)	–	–	–	–	–	–	–	–	–	–	–	–	–	CC50 ([3]; CRFK cells, read-out: CC50): > 100 µg/mL
C/C(=N\n1c(-c2ccccc2)nc2ccccc2c1=O)c1ccc(Cl)cc1	100	> 100	> 20	–	–	–	–	Not Active	Not Active	> 20	> 20	Not Active	Not Active	> 20	Not Active	Not Active	100	100	> 20	–	–
Nc1ccn(C[C@@H](CO)OCP(=O)(O)O)c(=O)n1.O.O [CIDOFOVIR]	> 250	–	–	–	–	> 250	–	–	–	–	–	–	–	–	–	–	–	–	–	–	–
COc1ccccc1/C=N/n1c(-c2ccccc2)nc2ccccc2c1=O	100	> 4	> 20	> 4	> 20	> 20	> 20	Not Active	Not Active	> 20	> 20	Not Active	Not Active	> 20	Not Active	Not Active	20	100	> 4	> 4	CC50 (MDCK): 12.4 µg/mL (≈ 34.9 µM); MCC at 48 h [18]: 20 µg/mL; EC50 (Punta Toro virus): > 20 µg/mL; CC50 ([3]; crfk): 14.4 µg/mL (≈ 40.5 µM); EC50 (Sindbis virus): > 20 µg/mL; EC50 [20]: > 4 µg/mL
O=c1c2ccccc2nc(-c2ccccc2)n1/N=C/c1cccc([N+](=O)[O-])c1	≥ 20	> 4	> 20	> 4	> 20	> 20	> 20	Not Active	Not Active	> 4	> 4	Not Active	Not Active	> 4	Not Active	Not Active	20	20	> 4	> 4	CC50 (MDCK): > 100 µg/mL; MCC at 48 h [18]: 20 µg/mL; EC50 (Punta Toro virus): > 4 µg/mL; CC50 ([3]; crfk): 13.8 µg/mL (≈ 37.3 µM); EC50 (Sindbis virus): > 4 µg/mL; EC50 [20]: > 4 µg/mL
C/C(=N\n1c(-c2ccccc2)nc2ccccc2c1=O)c1ccccc1	> 100	> 0.8	> 100	> 0.8	> 100	> 100	> 100	Not Active	Not Active	> 20	> 20	Not Active	Not Active	> 20	Not Active	Not Active	> 100	100	> 100	> 100	CC50 (MDCK): > 100 µg/mL; MCC at 48 h [18]: 100 µg/mL; EC50 (Punta Toro virus): > 20 µg/mL; CC50 ([3]; crfk): 2.6 µg/mL (≈ 7.66 µM); EC50 (Sindbis virus): > 20 µg/mL; EC50 [20]: > 100 µg/mL
CN(C)c1ccc(/C=N/n2c(-c3ccccc3)nc3ccccc3c2=O)cc1	–	> 100	> 20	–	–	> 20	–	Not Active	Not Active	> 20	> 20	Not Active	Not Active	–	Not Active	Not Active	–	–	–	> 20	–

Source: ChEMBL document CHEMBL1287642, “Synthesis, antiviral activity and cytotoxicity evaluation of Schiff bases of some 2-phenyl quinazoline-4(3)H-ones” (Eur J Med Chem, 2010)
